# In the M2OR odorant receptor database:
# Key:
# Settings in all cases: stereoisomer not certain
# [1] = molecular target: T1, OR8D1 (Homo sapiens) (UniProt Q8WZ84)
# T1 sequence (whole entry): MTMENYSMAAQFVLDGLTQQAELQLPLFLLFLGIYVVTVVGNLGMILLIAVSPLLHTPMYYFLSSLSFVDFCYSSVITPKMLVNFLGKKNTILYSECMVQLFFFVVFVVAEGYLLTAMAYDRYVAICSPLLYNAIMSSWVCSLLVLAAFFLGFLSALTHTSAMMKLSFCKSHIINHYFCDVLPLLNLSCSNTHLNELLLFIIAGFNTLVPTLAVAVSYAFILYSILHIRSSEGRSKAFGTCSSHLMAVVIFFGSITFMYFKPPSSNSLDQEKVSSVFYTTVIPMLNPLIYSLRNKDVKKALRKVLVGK
# In short: (§1)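 Whether a receptor–molecule pair is responsive (active) rests on the original authors' judgment that its measured signal was statistically different from baseline. Pairs without that judgment are non-responsive (inactive). Sources used varied assay methods, commonly transient luciferase assays in mammalian cell lines.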
# [2] = molecular target: OR8B8 (Homo sapiens) (UniProt Q15620)
# Sequence of OR8B8 (Homo sapiens) (Q15620 whole entry): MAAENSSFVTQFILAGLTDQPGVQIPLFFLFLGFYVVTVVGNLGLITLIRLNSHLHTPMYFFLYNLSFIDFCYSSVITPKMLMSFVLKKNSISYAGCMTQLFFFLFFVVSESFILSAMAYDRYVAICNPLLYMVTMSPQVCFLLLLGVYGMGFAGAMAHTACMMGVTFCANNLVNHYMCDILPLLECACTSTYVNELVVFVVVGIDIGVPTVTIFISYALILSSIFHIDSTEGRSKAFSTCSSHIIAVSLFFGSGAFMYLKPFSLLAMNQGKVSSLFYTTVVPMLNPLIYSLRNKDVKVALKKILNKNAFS
# In short: as §1
# [3] = system: OR8B8 L101P
# Sequence of OR8B8 L101P (as listed by the source, stated change not applied): as the sequence (Q15620 whole entry) above, with L101P counted along it
# In short: as §1
# [4] = system: OR8D1 C127G L194P
# In short: as §1
# [5] = system: OR8D1 L194P
# Sequence of OR8D1 L194P (as listed by the source, stated change not applied): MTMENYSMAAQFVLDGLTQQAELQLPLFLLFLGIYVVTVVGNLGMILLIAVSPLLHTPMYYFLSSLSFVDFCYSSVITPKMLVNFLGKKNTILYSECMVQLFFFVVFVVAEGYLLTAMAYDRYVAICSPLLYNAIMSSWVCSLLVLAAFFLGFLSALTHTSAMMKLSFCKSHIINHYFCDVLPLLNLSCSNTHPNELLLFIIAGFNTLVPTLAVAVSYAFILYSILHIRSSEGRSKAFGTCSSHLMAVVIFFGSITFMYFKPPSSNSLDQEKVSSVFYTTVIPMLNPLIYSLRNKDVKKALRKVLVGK
# In short: as §1
# [6] = molecular target: OR8D2 (Homo sapiens) (UniProt Q9GZM6)
# Sequence of OR8D2 (Homo sapiens) (Q9GZM6 whole entry): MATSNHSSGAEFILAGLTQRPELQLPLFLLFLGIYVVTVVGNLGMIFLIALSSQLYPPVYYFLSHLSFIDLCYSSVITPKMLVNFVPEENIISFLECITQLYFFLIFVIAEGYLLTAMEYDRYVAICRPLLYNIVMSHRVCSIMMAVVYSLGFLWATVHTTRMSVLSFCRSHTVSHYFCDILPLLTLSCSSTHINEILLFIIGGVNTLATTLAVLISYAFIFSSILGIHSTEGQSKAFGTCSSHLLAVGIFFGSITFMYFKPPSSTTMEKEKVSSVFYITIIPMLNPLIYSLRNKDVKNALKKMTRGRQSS
# In short: as §1
# [7] = molecular target: OR8D4 (Homo sapiens) (UniProt Q8NGM9)
# Sequence of OR8D4 (Homo sapiens) (Q8NGM9 whole entry): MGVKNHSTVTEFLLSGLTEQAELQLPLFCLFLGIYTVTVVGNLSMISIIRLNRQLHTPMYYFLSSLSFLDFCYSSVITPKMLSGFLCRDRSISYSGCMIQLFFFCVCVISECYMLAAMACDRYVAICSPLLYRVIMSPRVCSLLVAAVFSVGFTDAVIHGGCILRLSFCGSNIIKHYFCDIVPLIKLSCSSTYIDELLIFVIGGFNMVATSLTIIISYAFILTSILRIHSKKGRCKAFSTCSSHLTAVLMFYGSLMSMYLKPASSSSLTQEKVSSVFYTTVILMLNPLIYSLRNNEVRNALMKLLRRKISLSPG
# In short: as §1
# [8] = system: OR8D4 C120Y R133K
# In short: as §1
# [9] = molecular target: OR8G1 (Homo sapiens) (UniProt Q15617)
# Sequence of OR8G1 (Homo sapiens) (Q15617 whole entry): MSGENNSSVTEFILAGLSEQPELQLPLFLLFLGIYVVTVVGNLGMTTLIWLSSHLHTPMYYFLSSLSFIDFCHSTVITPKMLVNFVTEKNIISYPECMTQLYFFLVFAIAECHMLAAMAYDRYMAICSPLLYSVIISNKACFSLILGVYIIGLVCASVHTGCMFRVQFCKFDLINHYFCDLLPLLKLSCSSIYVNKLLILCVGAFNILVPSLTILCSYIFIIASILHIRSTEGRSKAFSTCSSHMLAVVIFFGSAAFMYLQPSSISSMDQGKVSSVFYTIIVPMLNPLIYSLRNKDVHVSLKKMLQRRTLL
# In short: as §1
# [10] = molecular target: OR8G5 (Homo sapiens) (UniProt Q8NG78)
# Sequence of OR8G5 (Homo sapiens) (Q8NG78 whole entry): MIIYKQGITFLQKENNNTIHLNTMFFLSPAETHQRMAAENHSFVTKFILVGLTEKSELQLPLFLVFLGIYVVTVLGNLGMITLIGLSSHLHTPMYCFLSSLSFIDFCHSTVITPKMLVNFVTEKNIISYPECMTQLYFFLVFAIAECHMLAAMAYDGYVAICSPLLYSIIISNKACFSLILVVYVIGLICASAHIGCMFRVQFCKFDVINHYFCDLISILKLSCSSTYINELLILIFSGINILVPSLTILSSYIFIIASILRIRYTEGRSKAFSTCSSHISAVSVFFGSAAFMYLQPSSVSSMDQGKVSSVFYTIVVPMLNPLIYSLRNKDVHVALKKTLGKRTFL
# In short: as §1
# 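Also: active if original authors judged signal statistically different from baseline.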
structure (smiles),measurement,setting,value
O=Cc1ccc2c(c1)OCO2,odorant receptor agonist call,[1],inactive
NCC(=O)c1ccccc1,odorant receptor agonist call,[1],inactive
C=CCOC(=O)Cc1ccccc1,odorant receptor agonist call,[2],inactive
same,odorant receptor agonist call,[3],inactive
same,odorant receptor agonist call,[1],inactive
same,odorant receptor agonist call,[4],inactive
same,odorant receptor agonist call,[5],inactive
same,odorant receptor agonist call,[6],inactive
same,odorant receptor agonist call,[7],inactive
same,odorant receptor agonist call,[8],inactive
same,odorant receptor agonist call,[9],inactive
same,odorant receptor agonist call,[10],inactive
Cc1c([N+](=O)[O-])c(C)c([N+](=O)[O-])c(C(C)(C)C)c1[N+](=O)[O-],odorant receptor agonist call,[2],inactive
same,odorant receptor agonist call,[1],inactive
same,odorant receptor agonist call,[6],inactive
same,odorant receptor agonist call,[7],inactive
same,odorant receptor agonist call,[9],inactive
same,odorant receptor agonist call,[10],inactive
CCOC(=O)Cc1ccccc1,odorant receptor agonist call,[1],inactive
Cc1ccccc1O,odorant receptor agonist call,[1],inactive
CSSC,odorant receptor agonist call,[1],inactive
C=CCSSCC=C,odorant receptor agonist call,[1],inactive
SCc1ccco1,odorant receptor agonist call,[1],inactive
C=CCc1ccc(OC)cc1,odorant receptor agonist call,[1],inactive
Cc1ccc(O)c(C)c1,odorant receptor agonist call,[1],inactive
COc1ccc(C=O)cc1,odorant receptor agonist call,[1],inactive
